Measurements from ChEMBL document CHEMBL1141523, “A new Heck reaction modification using ketone Mannich bases as enone precursors: parallel synthesis of anti-leishmanial chalcones” (Bioorg Med Chem Lett, 2008).

How the values were obtained:
Leishmania donovani [1] = assay: Antileishmanial activity against axenic Leishmania donovani amastigotes at 15 uM by Alamar Blue assay; type: functional
In short: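 L. donovani axenic amastigotes (5.0 × 10^5 cells/ml) were added to an equal volume of compound made up at twice the final concentration in complete amastigote medium with 1% DMSO, giving a 15 µM single-concentration screen. Plates were incubated 24 h at 37 °C in 5% CO2, then alamarBlue was added for 24 h more. Fluorescence was read at ex 544 nm, em 590 nm. Medium ± DMSO served as 0% inhibition, with triplicate wells.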

Leishmania donovani [2] = assay: Antileishmanial activity against axenic Leishmania donovani amastigotes by Alamar Blue assay; type: functional, organism-based
In short: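 Dose-response GI50 (50% growth inhibition) was run on axenic L. donovani amastigotes (5.0 × 10^5 cells/ml) mixed 1:1 with compound at twice the final concentration in amastigote medium with 1% DMSO. Incubation was 24 h at 37 °C in 5% CO2, plus 24 h with alamarBlue, then fluorescence at 544/590 nm. Medium ± DMSO was taken as 0% inhibition. Triplicate wells were used, with duplicate or single experiments ± standard error.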

THP-1 = assay: Cytotoxicity against human THP1 cells at 1 uM after 48 hrs by Alamar Blue assay; type: cell-based; details: thp-1, 48 h
In short: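 THP-1 macrophages in complete RPMI-1640 (8 × 10^5 cells/ml) were added to an equal volume of compound, stated as 2 µM in complete medium with 1% DMSO. Triplicate wells were incubated 48 h at 37 °C in 5% CO2. AlamarBlue was then added for 3 h and fluorescence was read. Medium with and without DMSO served as 0% inhibition controls.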

Leishmania donovani [3] = assay: Antileishmanial activity against axenic Leishmania donovani amastigotes at 1 uM by Alamar Blue assay; type: functional

Structure (SMILES) | inhibition at 15 µM (Leishmania donovani [1]) [%] | IC50 (Leishmania donovani [2]; in the assay text read “by tetrazolium dye-based assay” for “by Alamar Blue assay”) [µM] | Activity (THP-1) [%] | GI50 (Leishmania donovani [2]) [µM] | inhibition at 1 µM (Leishmania donovani [3]) [%]
O=C(/C=C/c1ccc(Oc2ccccc2)nc1)c1ccccc1 | 63.7 | – | – | – | –
COc1ccc(C(=O)/C=C/c2cccc3ccccc23)cc1 | 51 | > 200 | – | – | –
O=C(Nc1ccc(/C=C/C(=O)c2ccco2)cc1)c1ccccc1 | 92.4 | – | 0 | 6 | –
CC(=O)c1ccc(/C=C/C(=O)c2ccccc2)cc1 | 93.6 | – | 45.7 | 5.6 | –
COc1ccc(C(=O)/C=C/c2ccc(NC(C)=O)cc2)cc1 | 54.7 | – | – | – | –
C[C@@H]1[C@H](O)[C@@H](C)/C=C/C=C/C=C/C=C/C=C/C=C/C=C/[C@H](O[C@@H]2O[C@H](C)[C@@H](O)[C@H](N)[C@@H]2O)C[C@@H]2O[C@](O)(C[C@@H](O)C[C@@H](O)[C@H](O)CC[C@@H](O)C[C@@H](O)CC(=O)O[C@H]1C)C[C@H](O)[C@H]2C(=O)O [AMPHOTERICIN B] | 99 | – | – | – | > 90
COc1ccc(C(=O)/C=C/c2ccc(NC(=O)c3ccccc3)cc2)cc1 | 2.1 | – | – | – | –
O=C(/C=C/c1ccc(NC(=O)c2ccccc2)cc1)c1ccccc1 | 91.6 | – | 37 | 7.6 | –
COc1ccc(C(=O)/C=C/c2ccc(Oc3ccccc3)nc2)cc1 | 42 | – | – | – | –
O=C(/C=C/c1ccc(NC(=O)c2ccccc2)cc1)c1cccnc1 | 98.7 | – | 0 | 2.5 | –
O=C(/C=C/c1ccc(NC(=O)c2ccccc2)cc1)c1ccc(Cl)cc1 | 59.8 | – | – | – | –
O=C(Nc1ccc(/C=C/C(=O)c2cccs2)cc1)c1ccccc1 | 95.3 | – | 6 | 5.5 | –
